Bioassay records (PubChem BioAssay)
bIAP activator: bovine intestinal alkaline phosphatase activators, primary screen, biochemical, bovine IAP, CDP-star luminescence; purified bovine IAP, 30 min; active compounds read high; fold of DMSO-control signal, blank-subtracted; alkaline phosphatase, intestinal [Bos taurus]; activation factor at 20 µM; 200,000 tested, 0.17% active; AID 1016, 2008;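 active means activation factor of 2 or more at 20 µM, a signal rise over negative controls twice the positive control's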
hIAP inh: human IAP inhibitors, primary screen, biochemical, luminescence, uHTS | Intestinal-type alkaline phosphatase (Homo sapiens), P09923 | purified IAP, CDP-Star luminescence, 30 min | inhibition, % at 10 µM | 330,000 tested, 0.12% active | AID 2544, 2010;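 active means inhibition reaching a set limit with compound at 10 µM in the primary screen, cut at about 35% in these data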
Target sequence (P09923 whole entry, looked up): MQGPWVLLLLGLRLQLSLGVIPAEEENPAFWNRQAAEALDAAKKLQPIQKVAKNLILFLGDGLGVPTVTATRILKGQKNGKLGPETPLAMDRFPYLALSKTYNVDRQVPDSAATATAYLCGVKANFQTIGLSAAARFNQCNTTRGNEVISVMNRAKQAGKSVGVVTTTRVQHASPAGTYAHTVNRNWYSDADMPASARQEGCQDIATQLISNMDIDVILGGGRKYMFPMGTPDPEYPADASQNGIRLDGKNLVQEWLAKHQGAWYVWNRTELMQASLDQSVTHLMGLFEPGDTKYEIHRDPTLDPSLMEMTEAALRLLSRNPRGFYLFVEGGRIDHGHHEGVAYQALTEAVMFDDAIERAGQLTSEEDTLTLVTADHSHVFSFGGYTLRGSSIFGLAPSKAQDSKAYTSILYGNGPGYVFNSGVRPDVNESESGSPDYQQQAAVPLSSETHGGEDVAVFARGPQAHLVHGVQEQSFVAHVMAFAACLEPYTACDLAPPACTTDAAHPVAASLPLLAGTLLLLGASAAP
mIAP block: inhibitors of mouse IAP, primary screen, biochemical, luminescence, uHTS | purified mouse IAP, CDP-Star luminescence, 30 min | inhibition, % at 10 µM | 330,000 tested, 0.2% active | AID 2806, 2010;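 active means inhibition of at least 40% at 10 µM in the primary screen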
hIAP act: human IAP activators, primary screen, biochemical, luminescence, uHTS | Intestinal-type alkaline phosphatase (Homo sapiens), P09923 | purified human IAP, CDP-Star luminescence, 30 min; active compounds read high; 1 = vehicle-only enzyme, 0 = enzyme-free background | activation factor at 10 µM | 330,000 tested, 0.16% active | AID 2524, 2010;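 active means activation factor of the enzyme at least 2-fold when tested at 20 µM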
bIAP inhibitor: bovine intestinal alkaline phosphatase inhibitors, primary screen, selectivity assay for TNAP inhibitor project, biochemical, bovine IAP, CDP-star luminescence. alkaline phosphatase, intestinal [Bos taurus]. purified bovine IAP, 30 min. inhibition, % at 20 µM. 190,000 tested, under 10 active. AID 1019, 2008;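 active means over 50% inhibition of intestinal alkaline phosphatase at 20 µM in the single-dose screen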
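test system = bovine IAP enzyme | medium = DEA buffer 100 mM, pH 9.8, with MgCl2 1.0 mM, ZnCl2 0.02 mM | detection = luminescence | dosing = single compound dose of 20 µM, 2% DMSO final | incubation = 30 min reaction at room temperature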
mIAP activ: activators of mouse IAP, primary screen, biochemical, luminescence, uHTS; intestinal alkaline phosphatase [Mus musculus]; muIAP, CDP-Star luminescence, 30 min; active compounds read high; 1 = vehicle-only enzyme signal, 0 = enzyme-free wells; activation factor at 10 µM; 330,000 tested, 0.24% active; AID 2805, 2010;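 active means activation factor of at least 2 at 20 µM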
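Assay system: mouse IAP enzyme; reagent: chemiluminescent substrate CDP-Star; dosing: test compounds delivered from DMSO solution; schedule: 30 min at room temperature; measured by: luminescence from enzymatic CDP-Star hydrolysis; controls: DMSO-only wells and no-enzyme negative control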
hIAP act confirm: human IAP activators, confirmation, biochemical, luminescence, single concentration, uHTS hits; shares compounds with hIAP act; purified IAP, CDP-Star luminescence, 30 min; active compounds read low; activation (%Activity, negative = activation), % at 8.3 µM; 880 tested, 10% active;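 active means at least twofold enzyme activation in any of six single-dose repeats, which the averaged readout prints as negative percent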
Hits are given with their value; . = inactive; / = no result shown. Shown are actives, neighbours in structure and some others; about 0.77% of the full set was active somewhere.

SMILES | bIAP activator | hIAP inh | mIAP block | hIAP act | bIAP inhibitor | mIAP activ | hIAP act confirm
Cc1ccc(S(=O)(=O)N2CCN(C(=O)COC(=O)COc3cccc(C(F)(F)F)c3)CC2)c(C)c1 | / | . | . | . | / | . | /
O=C(N/N=C/c1ccco1)c1cc(-c2ccc3ccccc3c2)n[nH]1 | . | . | . | 2.08 | . | . | .
Cc1ccc(NC(=S)NNC(=O)c2ccccc2O)c(C)c1 | . | . | . | 2.25 | . | . | .
Cc1ccc(C(=O)NCCc2nnc3ccc(NCc4ccc5c(c4)OCO5)nn23)cc1 | / | . | . | . | / | . | /
Cc1ccc(S(=O)(=O)NCC(=O)N/N=C/c2ccccc2O)cc1 | . | . | . | 2.18 | . | . | .
CCCc1ccc2oc(C(=O)NCc3nnc(C)o3)c(C)c2c1 | / | . | . | . | / | . | /
O=C(OCC(=O)N1CCOCC1)c1cc(=O)[nH]c2ccccc12 | / | . | . | . | / | . | /
O=C(CSc1nc(-c2cccs2)cc(C(F)(F)F)n1)NCc1ccccc1 | . | 37 | . | . | . | . | .
Cc1ccsc1C(=O)NNC(=S)NC1CCCCC1 | / | . | . | 2.3 | / | . | .
CC(CCN1CCC(n2nccc2NC(=O)c2ccccc2Cl)CC1)c1ccccc1 (centres undefined) | / | . | . | . | / | . | /
CCCOc1ccc(C(=O)NNC(=S)NC(=O)c2ccccc2)cc1 | / | . | . | . | / | . | /
CCCCn1c(N)c(N(CCOC)C(=O)COc2ccc(Cl)cc2)c(=O)[nH]c1=O | . | . | . | . | . | . | /
CCn1c(=O)c2ccccc2n2c(SCC(N)=O)nnc12 | / | . | . | . | / | . | /
O=C(c1cccs1)N1CCc2ccccc21 | . | . | . | 2.19 | . | . | .
CC(NC(=S)NC1CCC(C(C)(C)C)CC1)c1ccccc1 (centres undefined) | / | . | . | 2 | / | 4.5 | -111
CSc1nc(-c2ccco2)nn1S(=O)(=O)c1ccccc1 | . | . | . | . | . | . | /
CCSc1nnc(NC(=O)c2ccc3ccccc3n2)s1 | . | . | . | 2.1 | . | . | .
CCCCN1C(=O)/C(=C/C=C2\SCCN2C)SC1=S | . | 44 | . | . | . | . | .
O=C(CCc1ccccc1)Nc1ccnn1C1CCN(C/C=C/c2ccccc2)CC1 | / | . | . | . | / | . | /
CCCCCCc1ccc(N2C[C@H](Cc3ccccc3)[C@@H](CC(=O)NCc3ccc(OC)cc3)C2=O)cc1 | / | . | . | . | / | . | /
CCO[C@H]1c2c(ccc3ccc(=O)oc23)OC(C)(C)[C@H]1O | / | . | . | . | / | . | /
O=C(CSc1nnc(-c2ccccc2O)n1Cc1ccccc1)NNC(=O)c1ccccc1O | . | . | . | 2.5 | . | . | .
CCNc1nc(NCC)nc(Oc2ccc(OCc3ccccc3)nn2)n1 | . | . | . | . | . | . | /
Cc1ccccc1-c1ccc(C(=O)Nc2cccc(F)c2)o1 | 3.5 | . | . | . | . | . | /
Cc1ccc(S(=O)(=O)NCC(=O)N/N=C/c2ccc(Cl)cc2Cl)cc1 | . | . | . | . | . | . | /
SMILES | bIAP activator | hIAP inh | mIAP block | hIAP act | bIAP inhibitor | mIAP activ | hIAP act confirm
CC(C)NC(=O)/C(C#N)=C\c1ccc(N(C)C)o1 | . | 35 | . | . | . | . | .
N#Cc1c(-c2ccccc2)nc(N2CCOCC2)[nH]c1=O | . | 38 | . | . | . | . | .
CCc1ccc(/C=N/Nc2ncnc3nc[nH]c23)cc1 | / | . | . | 2.67 | / | . | .
CC(=O)Nc1nc(-c2cccs2)cs1 | . | . | . | . | . | . | /
CNc1ccc(S(=O)(=O)NCC(=O)NCCCc2ccccc2)cc1[N+](=O)[O-] | / | 35 | . | . | / | . | .
CSc1ccc(CN(C)C(=O)C23CC4CC(CC(Cl)(C4)C2)C3)cc1 | / | . | . | . | / | . | /
CCOCCCNC(=O)CCC(=O)NNc1nc2ccccc2c2nc(-c3ccccc3)nn12 | . | . | . | 2.09 | . | . | .
Cc1cc(F)ccc1S(=O)(=O)Nc1ccccc1C(=O)Nc1ncn[nH]1 | . | . | . | . | . | . | /
Cc1nc2c3ccccc3nc(NNC(=O)CCC(=O)NCCC(C)C)n2n1 | . | . | . | 2.11 | . | . | -64.4
CN(C)c1ccc(NC(=O)Nc2csc3ccccc23)cc1 | / | . | . | . | / | . | .
COc1ccc2nc(NNC(=O)c3cc(=O)c4ccccc4o3)sc2c1 | . | . | . | 2.24 | . | . | .
O=C(O)c1ccccc1C(=O)NCC(O)COc1ccc(Cl)cc1 (centres undefined) | / | . | . | . | / | . | /
COc1cc(/C=C2\Oc3cc(O)ccc3C2=O)ccc1O | / | 46 | . | . | / | . | .
COc1ccc(OC)c(NC(=O)c2cc(-c3cc(C)cc(C)c3O)n[nH]2)c1 | / | . | . | . | / | . | /
C/C(=N\N(Cc1ccccc1)c1ccccc1)c1ccncc1 | . | 39 | . | . | . | . | .
CCn1ncc(/C=N\NC(=O)c2ccc3c(c2)c(C)c(C)n3Cc2ccccc2)c1C | 4.5 | . | . | . | . | 3.4 | /
CC(C)CN(C(=O)c1cccs1)C1CCS(=O)(=O)C1 (centres undefined) | / | . | . | . | / | . | /
CC(NC(=S)NC1CCCCC1)c1ccccc1 (centres undefined) | / | . | . | . | / | . | /
CCOC(=O)C1CCN(C(=O)CCC(=O)NNc2nc3ccccc3c3nc(C)nn23)CC1 | / | . | . | 2.75 | / | . | .
CC(C)CC(=O)Nc1ccc(C(=O)CN2C(=O)NC3(CCOc4ccccc43)C2=O)cc1 (centres undefined) | / | . | . | . | / | . | /
Cc1ccc(C(C)NC(=S)NC2CCCCC2)cc1C (centres undefined) | / | . | . | . | / | . | /
CCCCNCCCCOc1ccccc1 | . | . | . | 2.1 | . | . | .
COC(=O)c1nnn(-c2nonc2N)c1CSc1nc2ccccc2s1 | . | . | . | . | . | . | /
O=C(CSCc1c(F)cccc1F)Nc1ccccc1 | / | . | . | . | / | . | /
Nc1ccc(S(=O)(=O)N2CCc3ccccc32)cc1 | / | 38.1 | . | . | / | . | .
Cc1ccc(N(CC(O)CN2C(=O)NC(C)(C)C2=O)S(=O)(=O)c2ccc([N+](=O)[O-])cc2)cc1 (centres undefined) | / | 39 | . | . | / | . | .
O=C(Nc1ccc(F)cc1)c1nc2c(nnn2Cc2cccc3ccccc23)c(=O)[nH]1 | / | . | . | . | / | . | /
Cc1ccc(-n2nnnc2SCC(=O)Nc2ccc(N3CCN(C)CC3)cc2)c(C)c1 | / | . | . | . | / | . | /
